Results on 13 compounds are retold here after PubChem BioAssay.

Test [1] is described as follows: RPL19A-GFP modulators, yeast TOR pathway, confirmation, cell-based, S. cerevisiae, flow cytometry, cherry picks, mother/daughter gates (AID 2270;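 active = GFP response below 50% of the DMSO control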). The settings on record: S. cerevisiae RPL19A-GFP strain, 3 h, at 10 µM, stronger effect = lower value, 100 = same GFP as DMSO wells. (A flow cytometer gives signals particle by particle.)
The nature of test [2]: LAP4-GFP expression modulators in yeast, confirmation, cell-based, cherry picks, flow cytometry, mother/daughter gates (AID 2271;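 active = GFP response above 150% of the DMSO control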;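 note: ratio of sample to DMSO plate mean so 100% equals DMSO level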). The following applies: S. cerevisiae LAP4-GFP strain, 3 h, at 10 µM, stronger effect = higher value, 100 means same as DMSO control. The method, boiled down:
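Material: Alexa Fluor 633-labelled Saccharomyces cerevisiae GFP-fusion strain, single-plex | Amount: Yeast cells seeded at OD600 of 0.2 | Buffer or medium: SC growth medium | Schedule: 3 h exposure, 30 °C | Measured by: HT flow cytometry, GFP fluorescence channel | Evaluation: % GFP response vs DMSO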

A short description of test [3]: modulators of MEP2-GFP levels in yeast, confirmation, S. cerevisiae, flow cytometry GFP, cherry picks (AID 2272;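 active = GFP response above 150% of the DMSO control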;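 note: ratio of well signal to plate DMSO mean so 100% equals DMSO level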). The following applies: S. cerevisiae MEP2-GFP strain, 3 h, at 10 µM, stronger effect = higher value.
Test [4] can be described thus: AGP1-GFP expression modulators, hit retest, confirmation, cell-based, flow cytometry, S. cerevisiae, cherry picks (AID 2273).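 Note: median GFP channel fluorescence over the whole cell population gate.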 The following applies: S. cerevisiae AGP1-GFP strain, 3 h, at 10 µM.
Test [5] can be described thus: modulators of CIT2-GFP expression in yeast, confirmation, S. cerevisiae, GFP fusion, cherry picks, mother/daughter gates (AID 2274). The settings on record: S. cerevisiae CIT2-GFP strain, flow cytometry, 3 h, at 10 µM, stronger effect = higher value.
Setting [6] is: measured here: daughter cell gate.
The mark [7] stands for this setting: measured here: mother cell gate.
The mark [8] stands for this setting: measured here: daughter cell gate response.
Setting [9] is: measured here: mother cell gate response.

SMILES strings stand for the structures. Calls of active or inactive are those of the source.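 Rule for the calls, unless noted: active = GFP response above 150% of the DMSO level; inconclusive = fewer than 70 events counted for a yeast strain; inactive = the rest.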

With `CCCn1c(=O)c(C(=O)Nc2ccccc2C(=O)OC)c(O)c2ccccc21`, the GFP response vs DMSO in test [1] was 101% (inactive); in test [1] (setting [6]), 99%; in test [1] (setting [7]), 103%; in test [3], 97.8% (inactive). Also, the GFP response relative to DMSO was 92.6% (inactive) in test [2], 94.1% in test [2] (setting [8]) and 95.2% in test [2] (setting [9]). In addition, the GFP response, % of DMSO in test [4] was 103% (inactive); in test [5], 93.9% (inactive); in test [5] (setting [6]), 94.8%; in test [5] (setting [7]) it was 93.4%.

For the compound `Cc1cc(=O)oc2c(C(=O)/C=C\c3cccs3)c(O)ccc12`, the GFP response vs DMSO in test [1] was 98% (inactive); in test [1] (setting [6]), 100%; in test [1] (setting [7]), 95.3%; in test [3], 107% (inactive). The results for the GFP response relative to DMSO in test [2], in test [2] (setting [8]) and in test [2] (setting [9]) were 145% (inactive), 136% and 154%, respectively. The GFP response, % of DMSO is 101% (inactive) in test [4], 95.9% (inactive) in test [5], 99.2% in test [5] (setting [6]) and 91.9% in test [5] (setting [7]).

For `O=C1C=C(c2ccccc2)C(=O)N1Nc1ccccc1`, the GFP response vs DMSO in test [1] is 77.5% (inactive); in test [1] (setting [6]), 88.3%; in test [1] (setting [7]), 64.5%; in test [3], 102% (inactive). For the same compound, the GFP response relative to DMSO in test [2] was 124% (inactive); in test [2] (setting [8]), 96%; in test [2] (setting [9]) it was 113%. The GFP response, % of DMSO in test [4] was 78.4% (inactive); in test [5], 92.6% (inactive); in test [5] (setting [6]) it was 95.4%; in test [5] (setting [7]) it was 78.3%.

Consider `Cc1cccc(NC(=S)NCC23C=CC(O2)C2C(=O)N(c4ccc(Cl)cc4)C(=O)C23)c1` (stereo not drawn), for which the GFP response vs DMSO in test [1] is 100% (inactive); in test [1] (setting [6]), 103%; in test [1] (setting [7]), 99.8%; in test [3] it was 102% (inactive). Besides, the GFP response relative to DMSO is 103% (inactive) in test [2], 102% in test [2] (setting [8]) and 104% in test [2] (setting [9]). The GFP response, % of DMSO in test [4] is 100% (inactive); in test [5], 104% (inactive); in test [5] (setting [6]) it was 104%; in test [5] (setting [7]) it was 103%.

Take `CC(C)(C)NC(=O)CN(C(=O)CCC(=O)Nc1nccs1)c1ccc(F)cc1`: the GFP response vs DMSO was 101% (inactive) in test [1], 100% in test [1] (setting [6]), 101% in test [1] (setting [7]) and 105% (inactive) in test [3]. The GFP response relative to DMSO in test [2] was 98.2% (inactive); in test [2] (setting [8]) it was 95.9%; in test [2] (setting [9]) it was 98.4%. Further, the GFP response, % of DMSO in test [4] was 101% (inactive); in test [5] it was 102% (inactive); in test [5] (setting [6]) it was 99.2%; in test [5] (setting [7]), 101%.

Regarding `CCCc1[nH]nc2c1C(c1ccc(O)cc1OCC)C(C#N)=C(N)O2` (stereo not drawn), the GFP response vs DMSO was 102% (inactive) in test [1], 104% in test [1] (setting [6]), 100% in test [1] (setting [7]) and 106% (inactive) in test [3]. Moreover, the GFP response relative to DMSO in test [2] was 92.9% (inactive); in test [2] (setting [8]), 99%; in test [2] (setting [9]), 92.3%. The GFP response, % of DMSO in test [4] is 101% (inactive); in test [5], 104% (inactive); in test [5] (setting [6]), 105%; in test [5] (setting [7]), 104%.

`CCC(CC)C(=O)Nc1cccc(/C(C)=N/NC(=O)c2ccccc2Cl)c1`: the GFP response vs DMSO in test [1] is 98.6% (inactive); in test [1] (setting [6]), 97%; in test [1] (setting [7]), 99.1%; in test [3] it was 102% (inactive). Further, the GFP response relative to DMSO in test [2] was 99.8% (inactive); in test [2] (setting [8]), 103%; in test [2] (setting [9]), 99.3%. In addition, the GFP response, % of DMSO in test [4] was 100% (inactive); in test [5], 100% (inactive); in test [5] (setting [6]) it was 99.7%; in test [5] (setting [7]), 102%.

On to `COC(=O)Cc1csc(Nc2ccc(F)c(Cl)c2)n1`, for which the GFP response vs DMSO was 101% (inactive) in test [1], 102% in test [1] (setting [6]), 100% in test [1] (setting [7]) and 95.7% (inactive) in test [3]. Also, the GFP response relative to DMSO in test [2] is 97.4% (inactive); in test [2] (setting [8]) it was 98.7%; in test [2] (setting [9]), 98.3%. Also, the GFP response, % of DMSO in test [4] is 93.7% (inactive); in test [5], 110% (inactive); in test [5] (setting [6]), 106%; in test [5] (setting [7]), 107%.

As to `CCc1nnc(NC(=O)c2ccc(S(=O)(=O)N3CCCC(C)C3)cc2)o1` (stereo not drawn), the GFP response vs DMSO in test [1] is 101% (inactive); in test [1] (setting [6]), 99.1%; in test [1] (setting [7]), 98.5%; in test [3] it was 101% (inactive). In addition, the GFP response relative to DMSO in test [2] is 98.2% (inactive); in test [2] (setting [8]), 97.5%; in test [2] (setting [9]), 100%. For the same compound, the GFP response, % of DMSO in test [4] was 105% (inactive); in test [5], 102% (inactive); in test [5] (setting [6]), 105%; in test [5] (setting [7]), 99.3%.

For `COc1ccc(C(=O)Nc2cccc(C)c2)cc1`, the GFP response vs DMSO in test [1] was 98.2% (inactive); in test [1] (setting [6]), 99.3%; in test [1] (setting [7]), 96.9%; in test [3], 108% (inactive). Moreover, the GFP response relative to DMSO is 109% (inactive) in test [2], 108% in test [2] (setting [8]) and 107% in test [2] (setting [9]). Moreover, the GFP response, % of DMSO in test [4] is 101% (inactive); in test [5] it was 111% (inactive); in test [5] (setting [6]), 108%; in test [5] (setting [7]), 108%.

Regarding `COc1ccccc1OCC(=O)Sc1ccc(C)cc1`, the GFP response vs DMSO in test [1] was 95.3% (inactive); in test [1] (setting [6]) it was 96.7%; in test [1] (setting [7]) it was 92.3%; in test [3], 120% (inactive). For the same compound, the figures for the GFP response relative to DMSO in test [2], in test [2] (setting [8]) and in test [2] (setting [9]) were 113% (inactive), 110% and 113%, respectively. For the same compound, the GFP response, % of DMSO in test [4] was 99.3% (inactive); in test [5] it was 97.2% (inactive); in test [5] (setting [6]), 99.3%; in test [5] (setting [7]) it was 93.8%.

`COc1ccc(-c2csc(NC(=O)CSc3nc(C)nc4sc(C(=O)O)c(C)c34)n2)cc1`: the GFP response vs DMSO is 100% (inactive) in test [1], 99% in test [1] (setting [6]), 100% in test [1] (setting [7]) and 102% (inactive) in test [3]. For the same compound, the figures for the GFP response relative to DMSO in test [2], in test [2] (setting [8]) and in test [2] (setting [9]) were 85.4% (inactive), 87.9% and 89%, respectively. For the same compound, the GFP response, % of DMSO in test [4] is 104% (inactive); in test [5] it was 102% (inactive); in test [5] (setting [6]) it was 99.7%; in test [5] (setting [7]) it was 103%.

For the compound `COc1cc(C)c(C)cc1S(=O)(=O)N1CCCCC1c1cccnc1` (stereo not drawn), the GFP response vs DMSO is 98.4% (inactive) in test [1], 98.8% in test [1] (setting [6]), 99.2% in test [1] (setting [7]) and 99.5% (inactive) in test [3]. The figures for the GFP response relative to DMSO in test [2], in test [2] (setting [8]) and in test [2] (setting [9]) were 102% (inactive), 105% and 99.5%, respectively. In addition, the GFP response, % of DMSO is 100% (inactive) in test [4], 96.4% (inactive) in test [5], 100% in test [5] (setting [6]) and 95.6% in test [5] (setting [7]).
